Reference: ChEMBL document CHEMBL4033795, “Design, Synthesis, and Structure-Activity Relationship Study of 2-Oxo-3,4-dihydropyrimido[4,5- d]pyrimidines as New Colony Stimulating Factor 1 Receptor (CSF1R) Kinase Inhibitors” (J Med Chem, 2018)

Experiments:
[1] = Half life in Sprague-Dawley rat at 5 mg/kg, iv measured up to 72 hrs by LC/MS analysis; type: ADME, organism-based; settings: in vivo
Procedure, shortened: (§1)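 Male Sprague-Dawley rats, 4–6 weeks old, acclimatised 1 week, were dosed iv at 5 mg/kg or by oral gavage at 25 mg/kg. Vehicle was 2% DMSO, 4% EtOH, 4% castor oil, 90% H2O. Blood was drawn by orbital sinus puncture from 2 min to 72 h into heparinized tubes. Plasma was assayed by LC/MS with propranolol as internal standard. Three animals per group.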

RAW264.7 [2] = assay: Antimigratory activity against mouse RAW264.7 cells assessed as inhibition of human LNCaP-MDV-CM mediated macrophage migration after 24 hrs by crystal violet staining based transwell assay; type: functional, cell-based
Procedure, shortened: (§2)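 RAW264.7 cells, (2−4) × 10^5, were placed serum-free in the upper insert of a transwell. The lower chamber held conditioned medium from LNCaP cells grown 48 h in 10% FBS RPMI 1640 with 10 μM MDV3100 or DMSO. Compound at 0.625–5.0 μM was added to the top chamber for 24 h at 37 °C. Migrated cells were fixed in methanol, stained with 0.25% crystal violet and counted in six random fields at 200×. Three independent experiments.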

Homo sapiens [3] = organism: Homo sapiens; assay: Selectivity ratio of IC50 for recombinant human His-tagged FLT3 (564 to 958 residues) expressed in baculovirus to IC50 for recombinant human His-tagged CSF1R cytoplasmic domain (538 to 910 residues) expressed in baculovirus
RAW264.7 [4] = assay: Inhibition of protumorigenic potential of mouse RAW264.7 cells assessed as abrogation of human LNCAP cell growth enhancement of macrophages at 0.4 uM co-cultured for 48 hrs by CCK8 assay relative to control; type: functional; settings: RAW264.7, 48 h
Procedure, shortened: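 LNCaP cells, (2−4) × 10^5, were seeded in the lower transwell chamber. After 2 h, (1−2) × 10^6 RAW264.7 cells were added in a 0.4 μm insert. Compound at 0.016–2.0 μM was added to the top chamber and cells were cocultured 48 h at 37 °C. LNCaP cells were then imaged and counted by CCK8. Run three times, each in triplicate.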

RAW264.7 [5] = assay: Downregulation of MMP9 mRNA expression in mouse RAW264.7 cells after 48 hrs by qRT-PCR analysis relative to DMSO; type: functional, cell-based
Procedure, shortened: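 RAW264.7 macrophages were treated 48 h with compound at 0.08, 0.4 or 2.0 μM, or DMSO vehicle. Total RNA was extracted with TRIzol and transcripts were quantified by qRT-PCR using gene-specific primers. Run three times, each in triplicate.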

RAW264.7 [6] = assay: Antimigratory activity against mouse RAW264.7 cells assessed as inhibition of human LNCaP-MDV-CM mediated macrophage migration at 1.25 uM after 24 hrs by crystal violet staining based transwell assay relative to control; type: functional; settings: RAW264.7, 24 h; procedure, shortened: as §2
[7] = biological target: Ephrin type-A receptor 1 (Homo sapiens) (UniProt P21709); assay: Inhibition of recombinant human EPHA1 (V588 to I913 residues) expressed in bacterial expression system at 100 nM by KINOMEscan assay relative to control
Chain of Ephrin type-A receptor 1 (Homo sapiens) (P21709 whole entry, the tested form may be a part): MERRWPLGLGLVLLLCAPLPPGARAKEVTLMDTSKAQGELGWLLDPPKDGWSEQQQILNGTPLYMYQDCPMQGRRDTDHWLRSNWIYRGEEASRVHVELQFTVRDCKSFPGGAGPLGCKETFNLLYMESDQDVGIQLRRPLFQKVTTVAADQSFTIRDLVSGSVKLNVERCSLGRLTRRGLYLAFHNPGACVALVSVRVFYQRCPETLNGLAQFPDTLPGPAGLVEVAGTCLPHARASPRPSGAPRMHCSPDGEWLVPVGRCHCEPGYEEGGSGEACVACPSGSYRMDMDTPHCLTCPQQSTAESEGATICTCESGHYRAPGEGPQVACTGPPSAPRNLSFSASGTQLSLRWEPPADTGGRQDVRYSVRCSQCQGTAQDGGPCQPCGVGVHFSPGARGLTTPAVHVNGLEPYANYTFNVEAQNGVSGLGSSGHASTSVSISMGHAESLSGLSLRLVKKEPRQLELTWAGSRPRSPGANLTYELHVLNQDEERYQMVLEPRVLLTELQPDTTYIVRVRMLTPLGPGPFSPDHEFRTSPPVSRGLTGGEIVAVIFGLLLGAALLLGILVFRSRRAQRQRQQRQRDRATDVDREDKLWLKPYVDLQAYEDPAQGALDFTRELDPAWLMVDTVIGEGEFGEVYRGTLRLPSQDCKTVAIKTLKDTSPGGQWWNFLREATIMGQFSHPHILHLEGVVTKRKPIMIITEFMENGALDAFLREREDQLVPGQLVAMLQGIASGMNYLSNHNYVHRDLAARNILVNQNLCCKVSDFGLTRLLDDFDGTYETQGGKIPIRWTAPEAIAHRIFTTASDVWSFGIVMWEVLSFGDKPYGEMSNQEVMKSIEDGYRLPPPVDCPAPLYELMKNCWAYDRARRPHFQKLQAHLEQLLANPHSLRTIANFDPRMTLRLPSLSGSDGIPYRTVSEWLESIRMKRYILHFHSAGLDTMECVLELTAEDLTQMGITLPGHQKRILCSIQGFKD

[8] = biological target: Fibroblast growth factor receptor 1 (Homo sapiens, UniProt P11362); assay: Inhibition of cytoplasmic recombinant human His-tagged FGFR1 (308 to 731 residues) expressed in baculovirus using tyr4 peptide as substrate after 1 hr by FRET-based Z'-Lyte assay
[9] = biological target: Receptor-type tyrosine-protein kinase FLT3 (Homo sapiens, UniProt P36888); assay: Inhibition of recombinant human His-tagged FLT3 (564 to 958 residues) expressed in baculovirus using poly (Glu,Tyr) as substrate after 2 hrs by PK-Light ATP assay
Chain of Receptor-type tyrosine-protein kinase FLT3 (P36888 whole entry, the tested form may be a part): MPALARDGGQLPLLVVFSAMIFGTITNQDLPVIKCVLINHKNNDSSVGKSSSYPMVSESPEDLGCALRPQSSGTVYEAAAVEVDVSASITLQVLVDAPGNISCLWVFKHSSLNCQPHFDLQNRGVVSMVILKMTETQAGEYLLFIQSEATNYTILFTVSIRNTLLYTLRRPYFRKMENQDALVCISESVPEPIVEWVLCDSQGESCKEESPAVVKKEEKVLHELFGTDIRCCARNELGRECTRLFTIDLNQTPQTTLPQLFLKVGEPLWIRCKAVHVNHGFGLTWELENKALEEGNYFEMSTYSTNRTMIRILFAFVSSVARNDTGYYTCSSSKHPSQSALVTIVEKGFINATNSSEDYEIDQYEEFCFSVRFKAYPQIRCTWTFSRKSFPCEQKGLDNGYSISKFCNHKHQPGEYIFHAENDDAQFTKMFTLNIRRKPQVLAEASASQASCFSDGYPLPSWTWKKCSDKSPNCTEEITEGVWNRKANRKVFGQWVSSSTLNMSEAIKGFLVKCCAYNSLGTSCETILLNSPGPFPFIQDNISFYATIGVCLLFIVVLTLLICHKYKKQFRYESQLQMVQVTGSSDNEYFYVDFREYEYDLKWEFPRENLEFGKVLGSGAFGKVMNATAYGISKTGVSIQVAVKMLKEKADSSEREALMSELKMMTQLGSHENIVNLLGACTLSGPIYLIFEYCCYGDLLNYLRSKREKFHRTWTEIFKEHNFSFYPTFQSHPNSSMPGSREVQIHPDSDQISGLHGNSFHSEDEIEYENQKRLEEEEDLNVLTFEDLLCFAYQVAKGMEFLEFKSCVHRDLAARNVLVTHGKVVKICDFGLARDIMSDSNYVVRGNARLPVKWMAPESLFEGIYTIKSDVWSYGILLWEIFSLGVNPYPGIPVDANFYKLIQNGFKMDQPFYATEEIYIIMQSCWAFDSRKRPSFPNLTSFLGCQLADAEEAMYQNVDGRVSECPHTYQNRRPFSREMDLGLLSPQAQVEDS

Homo sapiens [10] = organism: Homo sapiens; assay: Selectivity ratio of IC50 for recombinant human PDGFRbeta expressed in baculovirus to IC50 for recombinant human His-tagged CSF1R cytoplasmic domain (538 to 910 residues) expressed in baculovirus
[11] = Cmax in Sprague-Dawley rat at 25 mg/kg administered via oral gavage measured up to 72 hrs by LC/MS analysis; type: ADME, organism-based; set-up: dose 25 mg/kg, route oral; settings: in vivo; procedure, shortened: as §1
[12] = biological target: Fibroblast growth factor receptor 4 (Homo sapiens, UniProt P22455); assay: Inhibition of cytoplasmic recombinant human His-tagged FGFR4 ([…] residues) expressed in baculovirus using tyr4 peptide as substrate after 1 hr by FRET-based Z'-Lyte assay
Chain of Fibroblast growth factor receptor 4 (P22455 whole entry, the tested form may be a part): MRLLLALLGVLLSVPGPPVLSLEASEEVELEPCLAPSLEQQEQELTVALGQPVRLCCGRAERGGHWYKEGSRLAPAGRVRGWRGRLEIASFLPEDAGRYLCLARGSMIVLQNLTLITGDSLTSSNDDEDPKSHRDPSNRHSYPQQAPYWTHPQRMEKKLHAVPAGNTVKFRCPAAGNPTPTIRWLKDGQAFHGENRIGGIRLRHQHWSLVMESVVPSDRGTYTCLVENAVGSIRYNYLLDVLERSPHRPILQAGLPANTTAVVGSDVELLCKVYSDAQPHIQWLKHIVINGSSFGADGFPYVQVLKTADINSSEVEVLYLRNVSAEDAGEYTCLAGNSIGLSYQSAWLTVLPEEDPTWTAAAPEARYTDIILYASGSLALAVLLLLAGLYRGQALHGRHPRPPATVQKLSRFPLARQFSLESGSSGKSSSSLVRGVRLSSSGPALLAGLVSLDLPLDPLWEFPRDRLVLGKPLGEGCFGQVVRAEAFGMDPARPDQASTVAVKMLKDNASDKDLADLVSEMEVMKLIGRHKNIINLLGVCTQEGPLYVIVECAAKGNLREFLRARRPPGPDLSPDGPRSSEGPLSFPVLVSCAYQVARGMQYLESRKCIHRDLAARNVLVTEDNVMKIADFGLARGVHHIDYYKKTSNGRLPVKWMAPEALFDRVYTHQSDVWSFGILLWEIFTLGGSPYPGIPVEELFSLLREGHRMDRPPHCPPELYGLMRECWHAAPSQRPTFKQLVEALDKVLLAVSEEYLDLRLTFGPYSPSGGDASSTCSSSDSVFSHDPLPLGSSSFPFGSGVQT

[13] = biological target: Proto-oncogene tyrosine-protein kinase receptor Ret (Homo sapiens) (UniProt P07949); assay: Inhibition of human RET (E713 to D1014 residues) expressed in bacterial expression system at 100 nM by KINOMEscan assay relative to control
Chain of Proto-oncogene tyrosine-protein kinase receptor Ret (Homo sapiens) (P07949 whole entry, the tested form may be a part): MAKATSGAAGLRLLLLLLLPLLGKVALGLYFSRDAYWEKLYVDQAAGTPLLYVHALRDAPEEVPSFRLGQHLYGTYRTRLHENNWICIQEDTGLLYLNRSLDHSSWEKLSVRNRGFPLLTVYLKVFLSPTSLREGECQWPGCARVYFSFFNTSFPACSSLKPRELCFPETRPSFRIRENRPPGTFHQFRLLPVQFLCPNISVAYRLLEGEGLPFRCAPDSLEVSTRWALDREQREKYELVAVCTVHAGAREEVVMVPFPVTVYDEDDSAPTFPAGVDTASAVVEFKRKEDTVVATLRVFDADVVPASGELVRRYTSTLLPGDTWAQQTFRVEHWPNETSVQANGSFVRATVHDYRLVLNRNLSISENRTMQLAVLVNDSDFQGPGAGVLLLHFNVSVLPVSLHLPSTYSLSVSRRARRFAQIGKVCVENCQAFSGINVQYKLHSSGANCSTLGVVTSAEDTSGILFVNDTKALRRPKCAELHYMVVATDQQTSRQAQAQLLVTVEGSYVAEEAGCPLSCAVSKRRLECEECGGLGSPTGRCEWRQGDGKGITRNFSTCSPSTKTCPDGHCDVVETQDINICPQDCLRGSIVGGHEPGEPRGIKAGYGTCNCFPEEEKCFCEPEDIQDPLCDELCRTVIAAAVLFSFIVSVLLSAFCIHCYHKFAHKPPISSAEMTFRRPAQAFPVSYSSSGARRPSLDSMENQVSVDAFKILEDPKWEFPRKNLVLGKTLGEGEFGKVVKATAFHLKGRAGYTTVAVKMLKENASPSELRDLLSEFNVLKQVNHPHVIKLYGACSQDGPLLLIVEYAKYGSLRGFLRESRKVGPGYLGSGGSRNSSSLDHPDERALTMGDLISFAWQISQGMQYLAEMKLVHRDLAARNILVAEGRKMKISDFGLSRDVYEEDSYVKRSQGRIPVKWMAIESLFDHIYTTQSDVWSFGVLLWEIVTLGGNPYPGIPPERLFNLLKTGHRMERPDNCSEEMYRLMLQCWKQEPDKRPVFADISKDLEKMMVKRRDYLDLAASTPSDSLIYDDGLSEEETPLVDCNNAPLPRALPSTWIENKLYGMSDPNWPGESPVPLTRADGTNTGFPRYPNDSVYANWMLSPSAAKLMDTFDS

Homo sapiens [14] = organism: Homo sapiens; assay: Selectivity ratio of IC50 for recombinant cytoplasmic human His-tagged KIT expressed in baculovirus to IC50 for recombinant human His-tagged CSF1R cytoplasmic domain (538 to 910 residues) expressed in baculovirus
[15] = biological target: Platelet-derived growth factor receptor alpha (Homo sapiens, UniProt P16234); assay: Inhibition of recombinant cytoplasmic human GST-tagged PDGFRalpha expressed in baculovirus using poly (4:1 Glu, Tyr) peptide as substrate after 1 hr by ADP-Glo assay
Chain of Platelet-derived growth factor receptor alpha (P16234 whole entry): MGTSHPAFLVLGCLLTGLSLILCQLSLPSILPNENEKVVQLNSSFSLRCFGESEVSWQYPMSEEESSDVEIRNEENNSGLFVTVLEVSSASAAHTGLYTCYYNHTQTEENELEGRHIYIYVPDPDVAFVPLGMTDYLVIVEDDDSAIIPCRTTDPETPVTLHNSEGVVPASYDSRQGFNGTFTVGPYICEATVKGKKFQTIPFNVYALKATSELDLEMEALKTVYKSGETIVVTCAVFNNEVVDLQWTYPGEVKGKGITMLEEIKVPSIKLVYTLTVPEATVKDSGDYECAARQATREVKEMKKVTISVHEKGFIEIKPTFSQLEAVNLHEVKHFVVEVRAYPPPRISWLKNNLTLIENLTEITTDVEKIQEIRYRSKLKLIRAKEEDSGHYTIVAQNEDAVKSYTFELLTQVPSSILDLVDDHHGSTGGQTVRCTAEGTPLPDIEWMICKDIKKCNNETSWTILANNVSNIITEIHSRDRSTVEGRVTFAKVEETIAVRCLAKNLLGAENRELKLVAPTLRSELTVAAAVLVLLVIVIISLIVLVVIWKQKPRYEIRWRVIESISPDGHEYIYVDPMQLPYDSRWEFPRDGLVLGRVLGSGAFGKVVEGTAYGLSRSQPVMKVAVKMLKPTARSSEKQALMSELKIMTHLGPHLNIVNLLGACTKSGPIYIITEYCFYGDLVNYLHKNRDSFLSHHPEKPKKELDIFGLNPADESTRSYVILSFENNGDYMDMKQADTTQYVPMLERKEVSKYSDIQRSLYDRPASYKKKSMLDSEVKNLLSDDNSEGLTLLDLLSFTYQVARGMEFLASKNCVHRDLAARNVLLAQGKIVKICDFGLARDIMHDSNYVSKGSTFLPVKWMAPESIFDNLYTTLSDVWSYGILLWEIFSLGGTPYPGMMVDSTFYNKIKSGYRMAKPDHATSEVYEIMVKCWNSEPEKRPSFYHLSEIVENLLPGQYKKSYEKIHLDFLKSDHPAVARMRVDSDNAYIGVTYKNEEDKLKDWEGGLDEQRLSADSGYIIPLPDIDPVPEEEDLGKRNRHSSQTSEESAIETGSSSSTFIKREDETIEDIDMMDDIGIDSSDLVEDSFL

half-life [1]: 64.8 min
Ratio IC50 (Homo sapiens [3]): 10 to 35
inhibition [7]: > 90%
IC50 [8]: 10 nM
IC50 [9]: 37 nM
Ratio IC50 (Homo sapiens [10]): 10 to 35
Cmax [11]: 2520 ng/mL
IC50 [12]: 167 nM
inhibition [13]: > 90%
Ratio IC50 (Homo sapiens [14]): 10 to 35
IC50 [15]: 74 nM
SMILES: CCC(=O)N1CC[C@H](N2C(=O)N(c3cc(OC)ccc3Cl)Cc3cnc(Nc4ccc(N5CCN(C6COC6)CC5)c(C)c4)nc32)C1
inhibition (RAW264.7 [2]): Dose-dependent effect
inhibition at 0.4 µM (RAW264.7 [4]): 85%
Activity (RAW264.7 [5]): Dose-dependent effect
inhibition at 1.25 µM (RAW264.7 [6]): 52.7%
